Laboratory results published in ChEMBL document CHEMBL1123963, “Conformational preference for the binding of biaryl substrates and inhibitors to the active site of phenylethanolamine N-methyltransferase” (J Med Chem, 1988).

Tests used:
[1] = Activity of the substrate is measured as the ratio of 100*Vmax/Km
Outline: (§1)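 Bovine adrenal PNMT, purified through the isoelectric precipitation step, was used. The radiochemical assay contained phosphate buffer (pH 8.0), unlabeled AdoMet, [methyl-3H]AdoMet and enzyme, incubated 30 min at 37 °C. It was stopped with borate buffer (pH 10) and extracted into toluene-isoamyl alcohol (7:3). Km and Vmax came from at least five concentrations of the variable substrate; compounds were tested as hydrochloride salts.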

[2] = target: T1, Phenylethanolamine N-methyltransferase (Bos taurus, UniProt P10938); experiment: In vitro inhibition of compound towards phenylethanolamine N-methyltransferase(PNMT) isolated from bovine adrenal glands
T1 sequence (P10938 whole entry): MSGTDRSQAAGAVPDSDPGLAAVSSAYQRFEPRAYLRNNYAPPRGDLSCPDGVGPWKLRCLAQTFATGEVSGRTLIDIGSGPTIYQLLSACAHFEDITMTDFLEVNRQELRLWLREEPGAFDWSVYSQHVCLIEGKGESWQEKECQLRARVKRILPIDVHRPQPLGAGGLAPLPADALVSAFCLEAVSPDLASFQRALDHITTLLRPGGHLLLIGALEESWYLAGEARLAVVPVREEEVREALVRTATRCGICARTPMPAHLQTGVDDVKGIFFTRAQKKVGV
Outline: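 Inhibition was measured on bovine adrenal PNMT partially purified through the isoelectric precipitation step. The radiochemical assay used phosphate buffer (pH 8.0) with unlabeled and [methyl-3H]AdoMet, 30 min at 37 °C. It was quenched with pH 10 borate buffer and extracted into toluene-isoamyl alcohol (7:3). Ki came from at least three inhibitor concentrations with phenylethanolamine as the variable substrate; compounds were tested as hydrochloride salts.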

[3] = substrate: NCC(O)c1cccc(-c2ccccc2)c1; experiment: (§2) In vitro enzyme kinetics (PNMT)of the compound expressed as turnover rate isolated from bovine adrenal glands; outline: as §1
[4] = substrate: NC[C@@H](O)c1ccccc1; experiment: as §2; outline: as §1
[5] = substrate: NCC(O)c1ccc2c(c1)Cc1ccccc1-2; experiment: as §2; outline: as §1
[6] = substrate: NCC(O)c1cccc2c1Cc1ccccc1-2; experiment: as §2; outline: as §1
[7] = substrate: NCC(O)c1ccc(-c2ccccc2)cc1; experiment: as §2; outline: as §1
[8] = substrate: NC[C@@H](O)c1ccccc1; experiment: (§3) In vitro enzyme kinetics (PNMT) of the compound expressed as Michaelis constant isolated from bovine adrenal glands; outline: as §1
[9] = substrate: NCC(O)c1ccc2c(c1)Cc1ccccc1-2; experiment: as §3; outline: as §1
[10] = substrate: NCC(O)c1cccc2c1Cc1ccccc1-2; experiment: as §3; outline: as §1
[11] = substrate: NCC(O)c1ccc(-c2ccccc2)cc1; experiment: as §3; outline: as §1

Molecule `NCC(O)c1cccc(-c2ccccc2)c1` (stereo unspecified) has a Ratio [1] of 0.07.

For `CC(N)c1cccc2c1Cc1ccccc1-2` (stereo unspecified), the Ki [2] was 4.14 µM.

`NC[C@@H](O)c1ccccc1` gave a Ratio [1] of 3.1.

With `NCC(O)c1ccc(-c2ccccc2)cc1` (stereo unspecified) the Ratio [1] was 5.2.

In the case of `CC(N)c1ccc2c(c1)Cc1ccccc1-2` (stereo unspecified), the Ki [2] is reported as 185 µM.

For `NCC(O)c1cccc2c1Cc1ccccc1-2` (stereo unspecified), the Ratio [1] was 0.015.

In the case of `NCC(O)c1ccc2c(c1)Cc1ccccc1-2` (stereo unspecified), the Ratio [1] is reported as 6.7.

B1: Phenylethanolamine N-methyltransferase (Bos taurus), P10938 (protein)
chain: T1 sequence (P10938 whole entry)
B1 gave a Vmax (nM min-1 (mg of protein)-1) [3] of 0.46, a Vmax (nM min-1 (mg of protein)-1) [4] of 2.2 and a Vmax (nM min-1 (mg of protein)-1) [5] of 1.76. The Vmax (nM min-1 (mg of protein)-1) [6] was 0.046, the Vmax (nM min-1 (mg of protein)-1) [7] was 4.3 and the Km [8] was 70 µM. It also gave a Km [9] of 26.3 µM, a Km [10] of 297 µM and a Km [11] of 82 µM.
